The record followed here is BindingDB's records for doi:10.1021/jm0582625 (University of Illinois At Urbana-Champaign, 2006).

pIC50: −log10 of the molar value. Where only a bound is given, the exact number is not on record here.

One assay deals with T1, Phosphotransferase (Trypanosoma cruzi, UniProt Q8ST54).
T1 sequence (Q8ST54 whole entry): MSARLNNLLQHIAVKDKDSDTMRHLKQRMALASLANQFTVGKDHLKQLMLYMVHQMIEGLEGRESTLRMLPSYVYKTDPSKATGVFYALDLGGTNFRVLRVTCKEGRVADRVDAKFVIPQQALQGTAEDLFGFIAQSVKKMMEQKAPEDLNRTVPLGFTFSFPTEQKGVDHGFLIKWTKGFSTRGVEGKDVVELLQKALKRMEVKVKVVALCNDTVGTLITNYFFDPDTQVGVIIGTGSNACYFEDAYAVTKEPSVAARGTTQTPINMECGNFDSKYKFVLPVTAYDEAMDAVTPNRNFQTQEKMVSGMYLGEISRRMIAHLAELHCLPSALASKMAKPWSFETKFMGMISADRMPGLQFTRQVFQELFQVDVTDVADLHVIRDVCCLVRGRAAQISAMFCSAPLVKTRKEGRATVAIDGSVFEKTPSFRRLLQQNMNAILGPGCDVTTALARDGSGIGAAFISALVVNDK
As to the kind of experiment: Inhibitory activity against Trypanosoma cruzi hexokinase. In short, it runs like this: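 Native glycosomal T. cruzi hexokinase, purified by a previously described procedure. Activity was followed as NADPH formation at 340 nm, coupled to D-glucose-6-phosphate dehydrogenase. Inhibition was reported as IC50.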

Assay [1] addresses farnesyl pyrophosphate synthase (Leishmania major). Nature of the assay: Inhibitory activity against FPPS in Leishmania major.

What is called pIC50 is the negative decadic logarithm of the IC50, by convention in mol/L. Low readings indicate a large IC50, high ones a small IC50. As for `O=P(O)(O)C(CN[C@@H](CO)c1ccccc1)P(=O)(O)O`, on Phosphotransferase, the pIC50 is < 3.52.

Turning to `O=P(O)(O)C(Cc1cccc(-c2ccccc2)c1)S(=O)(=O)O` (stereo not given) [2-biphenyl-3-yl-1-phosphono-ethanesulfonic acid], in assay [1], the pIC50 was 4.96.

On to `C[C@H](NC(P(=O)(O)O)P(=O)(O)O)c1cccc2ccccc12` [(Bis-phosphono-methyl)-((S)-1-naphthalen-1-yl-ethyl)-ammonium], for which, on Phosphotransferase, the pIC50 was < 3.52.

As for `O=P(O)(O)C(NC1CC1)P(=O)(O)O` [(cyclopropylamino-phosphono-methyl)-phosphonic acid], the pIC50 on Phosphotransferase was < 3.52.

`CCCNC(P(=O)(O)O)P(=O)(O)O` [propylaminomethylene-1,1-bisphosphonate]: at Phosphotransferase, the pIC50 is < 3.52.
